A selection: hits, their analogues and other compounds. The true share with any hit is near 3.9%.
STAT1 activator = STAT1 signaling activators, primary screen, cell-based, HTS, luciferase reporter; NIH 3T3 STAT1-luciferase reporter, IFN-gamma, luminescence; 100% = IFN-gamma alone, no compound; activation (% of control), % at 5.5 µM; 200,000 compounds, 2.6% hits; AID 932, 2007;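 active = activation above the screen-wide mean activation plus 3 SD, cut at about 130% in these data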
Pf gamet viab = late stage P. falciparum gametocyte viability inhibitors, primary screen, ATP luminescence, HTS; P. falciparum stage V gametocytes, 24 h; inhibition, % at 10.9 µM; 150,000 compounds, 0.065% hits;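 active = inhibition above the mean plus 3 SD of compounds within the control limits, set per campaign, cut at about 38% in these data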
STAT1 inh = STAT1 signaling inhibitors, primary screen, cell-based, HTS, luciferase reporter | 200,000 compounds, 0.35% hits | inhibition, % at 5.5 µM | NIH 3T3 STAT1-luciferase reporter, IFN-gamma, luminescence;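 active = inhibition above a set limit, the mean inhibition across all tested compounds plus 3 SD, cut at about 34% in these data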
APP 5'UTR act = activators of APP 5'UTR luciferase reporter, primary screen, SH-SY5Y cells. SH-SY5Y APP 5'UTR luciferase reporter, luminescence; zero percent = DMSO vehicle wells. activation, % at 2 µM. 190,000 compounds, 1% hits. AID 1276, 2008;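 active = activation above a set limit, based on mean plus 3 SD of controls, cut at about 140% in these data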
NF-kB expr up = activators of NF-kB expression in neurons, primary screen, cell-based, HTS; human neuronal cells, NF-kB reporter expression; hits give high values; fold change at 12.5 µM; 190,000 compounds, 1.6% hits; AID 1239, 2008; in the data active = fold change above about 3.3
STAT3 activator = IL-6 driven STAT3 reporter potentiators, primary screen, U3A cells, luciferase, luminescence, MLSCN library. AID 871, 2007. 190,000 compounds, 0.91% hits. activation (% of control), % at 5.6 µM. IL-6 STAT3-luciferase reporter; 100% = signal with IL-6 EC80 alone;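 active = activation above the screen-wide mean of compound activation plus 3 SD, cut at about 130% in these data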
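Material: STAT3-luciferase reporter U3A cells; Probe or stimulus: IL-6 (33 ng/mL); Incubation: compound pre-incubation 1 h before IL-6, then 6 h stimulation at 37 °C; Technique: luminescence from STAT3-driven luciferase reporter; Evaluation: % activation versus median of IL-6-stimulated wells; Controls: IL-6-only high control.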
Large screens that a line does not name were inactive; ! = a repeat was not active.

CCOC(=O)c1noc(C)c1C(=O)Nc1nccs1	NF-kB expr up 5.95
O=C(O)c1ccccc1C(=O)NNc1cccc(Cl)n1	APP 5'UTR act 155.2
CCOC(=O)c1sc(NC(=O)Nc2ccc(Cl)cc2)nc1C	STAT1 activator 129
CCOc1ccc(-c2cc(C(=O)OC)[nH]n2)cc1	STAT1 activator 142
COc1ccc2cc(/C=N/O)c(Cl)nc2c1	STAT1 activator 129
CC(=O)c1sc(N/N=C\c2ccccc2O)nc1C	NF-kB expr up 5.9
COc1ccccc1C(=O)N(C)c1nnc(-c2ccccc2)s1	none (no result: STAT1 activator, STAT1 inh, APP 5'UTR act, NF-kB expr up, STAT3 activator)
CC(=O)c1cccc(NC(=O)c2ccc3c(c2)OCO3)c1	none (no result: STAT1 activator, STAT1 inh, APP 5'UTR act, NF-kB expr up, STAT3 activator)
COc1ccc(CCC(=O)Nc2sccc2C#N)cc1	STAT1 activator 130
Clc1ccc(-c2cnc3ccccc3n2)cc1	APP 5'UTR act 135, NF-kB expr up 3.3
COc1cc(C(=O)Oc2ccccc2/C=N/NC(=O)c2ccc(Cl)cc2)cc(OC)c1OC	STAT1 activator 131
C/C(=N\NC(=O)c1ccc(Cl)cc1)c1cccs1	NF-kB expr up 5.4
CC(=O)Nc1nc(-c2ccc3c(c2)CCO3)cs1	STAT1 activator 141
O=C(c1ccccc1)c1cc(-c2ccccc2)on1	APP 5'UTR act 184.0 (no result: Pf gamet viab)
Cc1cc(C(=O)Cn2nnc3ccccc3c2=O)c(C)n1-c1ccccc1F	STAT1 activator 129.4, APP 5'UTR act 197.4
COC(=O)c1ccc(Cn2cc(Cl)cn2)o1	none (no result: STAT1 activator, STAT1 inh, APP 5'UTR act, NF-kB expr up, STAT3 activator)
Cn1c(C(=O)NCC2CCCO2)cc2oc3ccccc3c21 (stereo not given)	STAT1 activator 143.5 (no result: Pf gamet viab)
CCCNC(=O)NC1CCCc2ccccc21 (stereo not given)	none
Cc1csc(SCC(=O)c2cc(C)n(Cc3cccs3)c2C)n1	STAT1 inh 39.9
COC(=O)c1cccc(COC(=O)c2cccnc2SC)c1	NF-kB expr up 3.53 (no result: Pf gamet viab)
CCCc1ccc(Oc2cc(Cl)nc(N)n2)cc1	none
COc1ccccc1NC(=O)/C=C/c1ccc2c(c1)OCO2	STAT1 activator 134
O=C(Oc1ccc(-c2nccc(-c3ccccn3)n2)cc1)c1cccc(C(F)(F)F)c1	NF-kB expr up 3.42
O=C(/C=C/c1ccc2c(c1)OCO2)Nc1ccc(Cl)cn1	STAT1 activator 132, APP 5'UTR act 162
Cc1ccc(C2=NN3C(C2)c2ccccc2OC32C(=O)Nc3ccccc32)cc1 (stereo not given)	APP 5'UTR act 203.7, NF-kB expr up 8.67
O=C(Nc1ccccc1C(=O)O)c1ccc(CN2C(=O)c3ccccc3C2=O)cc1	none (no result: STAT1 activator, STAT1 inh, APP 5'UTR act, NF-kB expr up, STAT3 activator)
N#Cc1c(NCc2ccccc2)ccnc1Cl	none (no result: STAT1 activator, STAT1 inh, APP 5'UTR act, NF-kB expr up, STAT3 activator)
O=C(NCCCCc1ccccc1)c1ccccc1	none
O=C(NCc1cccnc1)C(=O)Nc1nc2ccccc2s1	STAT1 activator 139 (no result: Pf gamet viab)
COc1ccc(/C=N\Nc2ccccn2)c(OC)c1	none (no result: STAT1 activator, STAT1 inh, APP 5'UTR act, NF-kB expr up, STAT3 activator)
O=C(N/N=C\C=C\c1ccco1)c1cc(-c2ccc3ccccc3c2)n[nH]1	STAT1 activator 133 (no result: Pf gamet viab)
Cc1cc(N=Cc2c(O)ccc3cc(Br)ccc23)no1	none
Cc1ccc(NC(=O)c2ccc3snnc3c2)cc1	STAT1 activator 147.1
Cc1ccc(C(=O)NC(=S)Nc2ccccc2N2CCCC2)cc1[N+](=O)[O-]	STAT3 activator 134
CC1(C)O[C@@H](CC(=O)O)[C@]23CO[C@H](C(=O)[C@]4(C)C2CC[C@@]2(C)[C@H](c5ccoc5)OC(=O)C5O[C@]524)[C@@H]13 (stereo not given in full)	none (no result: STAT1 activator, STAT1 inh, APP 5'UTR act, NF-kB expr up, STAT3 activator)
CC(C)c1cc(=O)[nH]c(N2CCN(Cc3ccc4c(c3)OCO4)CC2)n1	none (no result: STAT1 activator, STAT1 inh, APP 5'UTR act, NF-kB expr up, STAT3 activator)
COC(=O)c1ccc(N=NNc2ccccc2)cc1	STAT1 activator 146
O=C(Nc1nc(-c2ccc(F)c(F)c2)cs1)c1ccc(OCC2CCCO2)cc1 (stereo not given)	none
CCOc1ccc2nc(NC(=O)c3cnccn3)sc2c1	STAT1 activator 138 (no result: Pf gamet viab)
O=C(Nc1ccc(F)c(Cl)c1)c1nsc(Cl)c1Cl	none (no result: STAT1 activator, STAT1 inh, APP 5'UTR act, NF-kB expr up, STAT3 activator)
CS(=O)(=O)c1cccc(-c2csc(N3CCC(C(N)=O)CC3)n2)c1	none (no result: STAT1 activator, STAT1 inh, APP 5'UTR act, NF-kB expr up, STAT3 activator)
CC1CCc2c(sc3nc(C(C)(C)C)nc(N4CCN(C(=O)CCl)CC4)c23)C1 (stereo not given)	none (no result: STAT1 activator, STAT1 inh, APP 5'UTR act, NF-kB expr up, STAT3 activator)
COc1ccccc1N1CCN(C(=O)CNC(=O)c2cn(-c3ccccc3OC)c(=O)c3ccccc23)CC1	none
O=C(O)C(=O)Cc1c[nH]c2ccccc12	STAT3 activator 132.9 (no result: Pf gamet viab)
COCCN1Cc2c(sc(C)c2C)N(C(=O)c2ccccc2)C1	STAT3 activator 138
Cc1nc2c(Cl)cccc2[nH]1	STAT3 activator 133.4 (no result: Pf gamet viab, APP 5'UTR act)
Nc1cccc2nc3ccccc3cc12	STAT1 activator 171.8, NF-kB expr up 3.86, STAT3 activator 151.5 (no result: Pf gamet viab, APP 5'UTR act)
COc1ccc2c([N+](=O)[O-])c(Cl)[nH]c2c1	none
Nc1cccc(-c2nc3cc(S(=O)(=O)c4ccc5oc(-c6cccc(N)c6)nc5c4)ccc3o2)c1	none
COc1ccc(/C=C/c2nnc(NC(=O)CSc3ccc(Cl)cc3)s2)cc1	none
C=CCN(CC=C)C(=S)Nc1ccc(OC)c(OC)c1	none (no result: Pf gamet viab)
O=C(Nc1nc2c(ccc3ccccc32)s1)c1cc([N+](=O)[O-])ccc1N1CCOCC1	STAT1 activator 131, STAT3 activator 133 (no result: Pf gamet viab)
COC(=O)c1ccc(CSCC(=O)Nc2ccccc2)cc1	none
O=C(c1cccs1)N1CCC(c2ccccc2)C1 (stereo not given)	STAT1 activator 134.7
O=C(O)c1cc(Cl)c2c(c1)OCO2	none (no result: STAT1 activator, STAT1 inh, APP 5'UTR act, NF-kB expr up, STAT3 activator)
O=C(CCNC(=O)Cn1ccc2ccccc2c1=O)NCc1ccccn1	none
N#Cc1c2n(c(=S)n(-c3ccc(F)cc3)c1=O)CCCCC2	none
CCOC(=O)c1sc(Nc2nc3c(OC)cccc3s2)nc1C	STAT3 activator 136 (no result: Pf gamet viab)
CC1(C)Cc2nc3sc(C(N)=O)c(N)c3cc2CO1	none (no result: STAT1 activator, STAT1 inh, APP 5'UTR act, NF-kB expr up, STAT3 activator)
O=C(N/N=C/c1ccc(N2CCOCC2)cc1)c1ccccn1	none (no result: STAT1 activator, STAT1 inh, APP 5'UTR act, NF-kB expr up, STAT3 activator)
COc1ccc(OC)c(/C=N/NC(=O)c2[nH]ncc2Br)c1	none (no result: STAT1 activator, STAT1 inh, APP 5'UTR act, NF-kB expr up, STAT3 activator)
CCOC(=O)CNC(=O)CSc1nc(C)cc(C)c1C#N	none (no result: Pf gamet viab)
COc1ccc(CNC(=O)c2cc(-c3cccs3)on2)cc1	none (no result: Pf gamet viab)
CCCC(=O)Nc1sc2c(c1C#N)CCCCC2	NF-kB expr up 3.9 (no result: Pf gamet viab)
O=C(Nc1ccc2c(c1)OCO2)c1ccc(Cl)s1	STAT1 activator 130, APP 5'UTR act 184, NF-kB expr up 9.8
O=C(Nc1ccc(Cl)c([N+](=O)[O-])c1)c1ccc2c(c1)OCCO2	STAT1 activator 139, APP 5'UTR act 168, NF-kB expr up 3.7
Cc1ccc2[nH]c(=O)c(CNS(=O)(=O)c3ccccc3)c(-c3ccccc3)c2c1	none (no result: Pf gamet viab)

Source: PubChem
